# Source: PubChem BioAssay (The Scripps Research Institute Molecular Screening Center)
# Only some compounds are listed: those with a hit (about 3.4% of all), similar ones and a draw of the others.
# SF-1 act: activators of human SF-1, primary screen, cell-based, CHO-K1, Gal4-SF-1 LBD, luciferase luminescence; 1.9% of 65,000 active; activation, % at 10 µM; CHO-K1 Gal4-SF-1 LBD luciferase reporter; % increase over DMSO SF-1-specific signal;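 active = activation above the mean activation of all tested compounds plus 3 SD, cut at about 50% in these data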
#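 Test system: CHO-K1 cells co-transfected with Gal4 DBD–human SF-1 LBD, 5xGal4 luciferase reporter. Quantity: 4,000 cells per well. Compound: 10 µM only. Incubation: compound added 1 h post-seeding, 20 h exposure at 37 °C, 5% CO2. Detection: SteadyLite luciferase luminescence. Replication: one test per compound.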
# RORA act: activators of orphan receptor RORA, primary screen, cell-based, luminescence; Nuclear receptor ROR-alpha (Homo sapiens), P35398; CHO-K1 Gal4-RORA LBD luciferase reporter; percent increase over mock-subtracted basal signal; activation, % at 10 µM; 1.5% of 65,000 active;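 active = activation above the mean of all tested compounds plus 3 SD, cut at about 49% in these data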;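 also: 0% = DMSO-treated RORA cells and 100% = added signal equal to DMSO minus mock-transfected cells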
# PKA inh: inhibitors of human PKA kinase activity, primary screen, biochemical, ATP-depletion luminescence, Kemptide substrate | inhibition, % at 6 µM | 0.1% of 65,000 active | PKA Kemptide phosphorylation, Kinase-Glo ATP luminescence | cAMP-dependent protein kinase catalytic subunit alpha (Homo sapiens), P17612;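 active = inhibition above the screen-wide mean inhibition plus 3 SD, cut at about 21% in these data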
# ROCK2 inh: inhibitors of human ROCK2 kinase, primary screen, biochemical, high-throughput, luminescence; 0.35% of 60,000 active; inhibition, % at 6 µM; AID 604, 2007; purified ROCK2, Kinase-Glo ATP depletion luminescence; Rho-associated protein kinase 2 (Homo sapiens), O75116;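 active = inhibition above the screen-wide mean inhibition plus 3 SD, cut at about 18% in these data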;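 also: plate controls were DMSO wells for no effect and Y-27632 control wells after no-enzyme background subtraction for full effect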
# MMP13 inh: human MMP13 inhibitors, primary screen, biochemical, FRET peptide cleavage; Collagenase 3 (Homo sapiens), P45452; MMP-13 fTHP FRET cleavage, Mca fluorescence; inhibition, % at 4 µM; 0.07% of 65,000 active; AID 570, 2006;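 active = inhibition above the mean of compound-free control plate wells plus 3 SD, cut at about 14% in these data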;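 also: 0% = DMSO wells and 100% = wells with reference MMP-13 inhibitor after basal subtraction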
# JNK3 inh: JNK3 kinase activity inhibitors, primary screen, biochemical, human, purified enzyme. 0.61% of 60,000 active. inhibition, % at 8 µM. Mitogen-activated protein kinase 10 (Homo sapiens), P53779. HTS; in the data active = inhibition above about 17%;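 also: 0% = DMSO and 100% = reference inhibitor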
# Target sequence (P53779 whole entry, looked up): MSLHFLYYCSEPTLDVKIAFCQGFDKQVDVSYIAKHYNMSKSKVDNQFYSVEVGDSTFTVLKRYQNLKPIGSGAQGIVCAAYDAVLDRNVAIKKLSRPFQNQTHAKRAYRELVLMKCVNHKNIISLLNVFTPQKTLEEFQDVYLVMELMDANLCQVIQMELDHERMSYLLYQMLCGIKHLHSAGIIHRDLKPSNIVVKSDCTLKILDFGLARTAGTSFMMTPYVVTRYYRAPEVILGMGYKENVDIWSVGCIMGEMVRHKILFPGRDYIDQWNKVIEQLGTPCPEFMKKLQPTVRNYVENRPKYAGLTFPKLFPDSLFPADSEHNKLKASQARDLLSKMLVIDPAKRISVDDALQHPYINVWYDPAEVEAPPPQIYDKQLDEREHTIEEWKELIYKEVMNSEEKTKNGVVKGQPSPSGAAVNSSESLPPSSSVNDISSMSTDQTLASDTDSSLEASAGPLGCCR
# Starred values were filed as active, the others as inactive; . = no result given.
SMILES,SF-1 act,RORA act,PKA inh,ROCK2 inh,MMP13 inh,JNK3 inh
CCCC(=O)Nc1ccc2oc(-c3ccc(OC)c(Br)c3)nc2c1,62*,80*,10,5,-236,-8
CC1CC(C)CN(c2nc3c(c(=O)[nH]c(=O)n3C)n2CCSc2nc3ccccc3o2)C1 (stereo not drawn),9,7,6,-2,2,-3
O=C1NCCCC1C(=O)N1CCN(C(c2ccccc2)c2ccccc2)CC1 (stereo not drawn),-14,-1,-5,-6,2,-7
COc1ccc(-c2cn3cc(C)ccc3n2)cc1OC,20,-13,-3,-20,-314,-11
O=C(NCCc1ccccc1)C1CCN(S(=O)(=O)c2ccc(-c3nn[nH]n3)cc2)CC1,-2,-17,15,9,4,-2
CC(=O)N(C)c1ccc(NC(=O)c2ccccc2C(=O)O)cc1,0,3,-3,-1,3,-2
Fc1cc2nc(-c3ccncc3)[nH]c2cc1F,7,21,24*,.,-136,.
COC(=O)C1=CNC=C(C(=O)OC)C1c1ccc(C(=O)OC)cc1,-6,-23,-1,0,-109,9
CCC1CCCCN1C(=O)CSc1nnc(-c2ccco2)o1 (stereo not drawn),52*,49*,6,2,-10,7
CCC(=O)Nc1nc2ccc3nc(C)sc3c2s1,56*,82*,3,7,0,5
CC1CN(S(=O)(=O)c2ccc(NC(=O)c3ccco3)cc2)CC(C)O1 (stereo not drawn),-16,-21,-6,.,-4,.
CC(C(=O)O)n1nc2ccccc2n1 (stereo not drawn),11,-4,9,9,-3,3
CC(=O)Nc1ccc(Nc2ncnc3c2cnn3-c2ccccc2)cc1,33,55*,-1,-4,0,8
COc1ccc(C2C3=C(CCCC3=O)Nc3nc(SCc4ccc(C(=O)O)cc4)nn32)cc1OC (stereo not drawn),2,4,9,2,-2,-3
CCN(CC)C(=O)Oc1ccc2c(=O)c(-c3ccccc3)coc2c1,8,82*,6,5,1,-4
O=C(Nc1ccc2c(c1)CCC2)c1cnccn1,55*,17,1,1,0,3
COc1ccc(CNC(=O)NC2CCCCC2)cc1,50*,4,6,-3,7,-2
Cc1ccc(-n2c(C)cc(C(=O)OCC(=O)N(C)C3CCS(=O)(=O)C3)c2C)cc1 (stereo not drawn),8,-2,-1,.,1,.
COc1ccc(OCCCSc2ncccn2)cc1,41,63*,2,-2,7,-4
Cc1ccc(-n2cc3c(=O)n(C)c(=O)n(C)c3c2)cc1C,14,-8,11,10,0,13
O=C(NCc1ccccc1)c1noc2c1CCCC2,12,37,14,4,12,2
Cc1cccc(/N=C/c2c(O)[nH]c3ccccc23)n1,103*,86*,6,5,1,30*
Nc1nc(-c2ccc3c(c2)CCCC3)cs1,37,76*,3,.,3,.
Cc1ccc(-n2nnc3c(=O)n(CC(=O)NCC4CCCO4)cnc32)cc1 (stereo not drawn),5,-22,8,7,-1,-3
COc1ccc2noc3c2c1C(=O)c1ccccc1-3,7,-8,14,6,8,15
O=C(CSc1nc2cc(Cl)ccc2o1)N1CCOCC1,12,12,-1,3,-1,-3
COC(=O)CC(=O)CSc1nc2c(cc1C#N)CCCCC2,78*,40,-1,4,-70,-1
CCCOc1ccc(C(=O)Nc2ccc(N(C)C)cc2)cc1,30,56*,6,2,2,-9
O=C(Nc1sc2c(c1C(=O)O)CCCC2)c1cccs1,54*,67*,5,4,0,2
COc1ccc2nc(SCC(=O)N3CCNC3=O)[nH]c2c1,65*,45,1,-1,4,-2
